Source: PubChem BioAssay (several laboratories)
hK5 inh – human KLK5 protease inhibitors, primary screen, biochemical, 1536-well; recombinant hK5, fluorogenic AMC substrate cleavage; inhibition, % at 5 µM; actives 0.59% (n = 210,000); AID 873, 2007;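 active = inhibition of 40% or more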;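 also: 0% = enzyme controls without compound and 100% = no-enzyme blanks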
Wee1 stabilizer – Wee1 degradation inhibitors, primary screen, cell-based, HeLa, Wee1K328M-luciferase, luminescence; reporter increase, % at 5 µM; actives 1.2% (n = 220,000); HeLa Luc-Wee1K328M stability; 100% = proteasome inhibitor MG132 effect; Wee1-like protein kinase (Homo sapiens), P30291;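 active = activation above the mean of all tested compounds plus 3 SD, set per screening run, cut at about 8.8% in these data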;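 also: cells exposed to compound for 20 h before luminescence read; 0% = DMSO alone and 100% = MG132 at 30 µM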
thrombin 1536 – human alpha-thrombin inhibitors, primary screen, counter-screen for coagulation protease inhibitor project, biochemical, 1536-well, fluorogenic AMC substrate | Prothrombin (Homo sapiens), P00734 | Boc-VPR-AMC fluorogenic substrate cleavage | inhibition, % at 5 µM | actives 0.26% (n = 220,000);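 active = inhibition at or above 40%; inactive = inhibition below 40%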;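 also: 0% = enzyme with no compound and 100% = wells without enzyme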
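System – human alpha-thrombin · Medium – pH 7.5 Tris (50 mM) with NaCl 150 mM, Tween 20 0.05% · Compound – single-point dosing at 5 µM, 0.2% DMSO · Incubation – enzyme reaction carried out at room temperature · Technique – fluorescence of released AMC, ex 355 nm, em 460 nm · Read-out basis – % inhibition of thrombin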
FXIIa inh – human FXIIa protease inhibitors, primary screen, biochemical, 1536-well; inhibition, % at 5 µM; purified FXIIa, Boc-QGR-AMC fluorogenic substrate, 2 h; actives 0.3% (n = 220,000); AID 800, 2007; Coagulation factor XII (Homo sapiens), P00748; in the data active = inhibition above about 40%;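 also: 0% = enzyme with no compound and 100% = blank without enzyme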
FXIa inh 1536 – human FXIa protease inhibitors, primary screen, biochemical, 1536-well | purified FXIa, Boc-Glu-Ala-Arg-AMC fluorogenic substrate | actives 0.14% (n = 220,000) | inhibition, % at 5 µM | Coagulation factor XI (Homo sapiens), P03951;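 active = inhibition of at least 40%; inactive = inhibition below 40%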;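 also: fluorescence of freed AMC excited at 355 nm; 0% = enzyme without compound and 100% = no enzyme blank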
Starred values were filed as active, the others as inactive; nt = not tested or not shown. Rows were chosen to be rich in hits. Some 2.2% of all compounds tested hit in one or more screens of this group.

SMILES	hK5 inh	Wee1 stabilizer	thrombin 1536	FXIIa inh	FXIa inh 1536
CSc1ncccc1C(=O)Nc1nc2ccc(S(C)(=O)=O)cc2s1	-3	8.9*	-5	4	-3
Cc1c(NC(=O)C2CCCN2S(=O)(=O)c2ccc(Cl)cc2)c(=O)n(-c2ccccc2)n1C (stereo not given)	-3	0	6	3	1
Cc1ccc(NC2=NCC(=O)N2C2CCCC2)c(C)c1	112*	1	22	26	12
COC(=O)C(CC(C)C)NC(=O)/C=C/c1ccccc1Cl (stereo not given)	-17	10*	-1	16	7
O=C1CSc2ccc(C(=O)Nc3cccc(S(=O)(=O)Nc4ccc(Br)cc4)c3)cc2N1	-6	-1	-4	2	0
O=S(=O)(Nc1ccc(N2CCOCC2)cc1)c1ccccc1	-3	-3	-5	12	0
CCOC(=O)N1CCN(C(=O)Cn2cc3c(n2)CCCC3)CC1	5	11*	-1	-2	-11
Cc1cccc(C(=O)Nc2sc(C)c(-c3ccccc3)c2C#N)c1	56*	6	53*	6	10
CS(=O)(=O)N1CCC(C(=O)N2CCN(c3ccc(F)cc3)CC2)CC1	2	0	1	5	-1
COc1cc(OC)c(C2C(C(=O)O)c3ccccc3C(=O)N2C)cc1OC (stereo not given)	-5	6	2	13	5
O=C(N/N=C/c1ccc2c(c1)OCCO2)c1ccncc1	-6	-1	-7	7	-7
O=C(CCl)Nc1ccccc1C(=O)Nc1ccc2c(c1)OCO2	42*	1	16	25	28
O=c1[nH]c2ccccc2nc1-c1ccccc1	112*	-1	11	18	19
CCCSc1nnc(NC(=O)Nc2ccc(C)cc2)s1	52*	0	-8	-1	-5
CC(OC(=O)CCCN1C(=O)c2ccccc2C1=O)C(=O)Nc1ncc(Cl)cc1Cl (stereo not given)	70*	-2	26	-1	1
O=C1CN(C(=O)COC(=O)c2ccc[n+]([O-])c2)c2ccccc2N1	-8	-3	-10	3	2
CCC(CC)NC(=O)COC(=O)CCC(=O)c1ccc(Cl)cc1	9	-2	12	16	9
O=C(NCCCCNC(=O)c1ccc(Br)s1)c1ccc(Br)s1	0	16*	-1	3	-7
CN(c1ccccc1)S(=O)(=O)c1cccc(NC(=O)CSc2n[nH]c(N)n2)c1	2	1	4	10	2
CCOC(=O)CNC(=O)Cn1cnc2c(nnn2-c2ccc(F)cc2)c1=O	45*	-1	22	32	12
O=C(O)c1ccc(Cl)c(S(=O)(=O)N2CCCC2)c1	0	6	-2	7	0
C/C(=N\NC(=S)NCc1ccccc1)c1ccc(C#N)cc1	54*	1	17	32	24
CCSc1ccccc1C(=O)N=C1NC(=O)CC2C(=O)NCCN12 (stereo not given)	1	3	-2	7	0
O=C(CCSc1ccccc1)NC(=O)COC(=O)c1ccc(OC(F)F)cc1	-5	-3	-9	11	4
CSc1sc(-c2ccnc(=S)[nH]2)c(-c2ccccc2)c1C#N	-2	9.8*	0	3	-1
SMILES	hK5 inh	Wee1 stabilizer	thrombin 1536	FXIIa inh	FXIa inh 1536
O=C(NC(=S)Nc1ccc(F)cc1)c1ccc2c(c1)OCCO2	-11	9.5*	3	-1	-5
CC(=O)Nc1cc2cc(NS(=O)(=O)c3ccc(C)cc3)ccc2oc1=O	5	-1	4	9	5
O=C(Nc1ccncc1)C1CCC(CNS(=O)(=O)c2cccc3nsnc23)CC1 (stereo not given)	0	-3	-4	2	4
O=C(N/N=C/c1ccncc1)c1ccccc1	12	2	3	23	-10
C1CCN(c2nc3nonc3nc2N2CCCCC2)CC1	-9	10*	-1	15	5
CCOC(=O)c1c(C)nc2sc3c(=O)n(-c4ccc(OC)cc4)nnc3c2c1-c1ccc(OC)cc1	45*	0	3	24	20
NC1=C(O)C(=O)C(c2ccccc2)O1 (stereo not given)	14	-2	-5	1	-13
CC(C)COc1ccc(CNC(=S)N/N=C/c2ccc([N+](=O)[O-])cc2)cc1	-3	10*	4	17	1
